Screening results deposited in PubChem BioAssay by Broad Institute.
HIV Env fusion – inhibitors of HIV-1 Env-driven cell-cell fusion, primary screen, HeLa-JRFL effector, CEM21 target cells, luciferase; inhibition, % at 12.3 µM; actives 1.1% (n = 360,000);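 active means mean replicate inhibition score of at least 50 and every replicate individually at or above 50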
CFTR F508del cor – F508del CFTR correction, initial screen, CFBE line, single point. CFBE cells, YFP halide quenching; stimulated with forskolin plus potentiator P3; % fluorescence drop versus neutral controls. activity (quench increase), % at 7.58 µM. actives 0.36% (n = 350,000);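 active means mean added fluorescence quench of at least 8% versus neutral control, with both replicates also reaching 8%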;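 further: cells transiently co-express mutant CFTR-F508del with the halide-sensitive YFP; corrector assay measuring rescue of mutant channel to the surface after 24 h compound exposure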
GSIS activator – GLuc luminescence reporter in INS-1E cells, primary screen for activators of glucose-dependent secretion of insulin. AID 743287, 2014. actives 0.61% (n = 370,000). INS-1E GLuc reporter insulin secretion, 2-3 h. activation, % at 16.6 µM;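 active means lowest replicate activation of at least 40%, so every replicate reaches that level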
miR122 inh – miR-122 Renilla sensor signal increase in Huh7, primary screen, miR-122 inhibitor project, cell-based, single point, plate reader | Huh7 miR-122 Renilla luciferase sensor, 48 h; neutral wells = 0, positive control = 100 | actives 0.3% (n = 340,000) | AID 602342, 2012 | activation (reporter increase), % at 12.5 µM;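 active means mean replicate activation score at least 90 and every replicate individually at or above 90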;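 further: higher luciferase means less miR-122 activity so hits act as miR-122 inhibitors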
Cneo AK release – Cryptococcus neoformans cell lysis inducers, primary screen, AK release luminescence, single concentration. C. neoformans lysis, adenylate kinase release luminescence, 4 h; normalised: neutral wells 0, clomiphene wells 100. lysis activity, % at 15 µM. actives 0.2% (n = 360,000). AID 651654, 2012;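 active means mean lysis activity across replicates of at least 80%, whatever share of replicates individually reach that level; inactive means mean lysis activity below 80%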
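read-out = cell lysis signal | test system = log-phase Cryptococcus neoformans yeast cells | input = cells at 5 × 10^6 per mL | medium = fresh YPD growth medium | signal = luminescent adenylate kinase detection reagent | timing = 4 h at 37 °C static, read 1 h later | dosing = single dose | controls = Clomiphene as positive lysis control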
rRNA inh HTS – reduced GFP signal of wild-type E. coli, primary screen, bacterial rRNA inhibitor project, GFP/RFP fluorescence, OD600, single point | GFP signal change (wild-type ribosome), % (concentration not given with the values) | E. coli WT GFP vs humanized-ribosome RFP mutants, 24 h; hits give low values; DMSO median 0, no signal -100 | actives 1.6% (n = 350,000) | AID 720706, 2013;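 active means significant combined selectivity score with lowered wild-type GFP, culture density cut under 30%, mutant RFP and density less affected; inactive means any of these conditions unmet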
A number is an active result; ! = not confirmed by another sample. Rows were chosen to be rich in hits. Some 3.1% of all compounds tested hit in one or more screens of this group.

Cc1nc2cc3ccccc3cc2n1C was read as GSIS activator inactive.
For C=C1C(=O)O[C@H]2[C@@H]1CC/C(CO)=C\CC[C@@]1(C)O[C@@H]21 the results were HIV Env fusion inactive, CFTR F508del cor inactive and Cneo AK release inactive.
CCN(CC)c1nc2c(c(=O)[nH]c(=O)n2C)n1Cc1ccccc1 was read as HIV Env fusion inactive, CFTR F508del cor inactive, GSIS activator inactive, miR122 inh inactive, Cneo AK release inactive and rRNA inh HTS inactive.
O=C(C1CC1)N1CC[C@@H]2[C@H]1c1cc(C#Cc3ccccc3F)ccc1N[C@@H]2CO was read as CFTR F508del cor inactive, GSIS activator inactive, miR122 inh inactive, Cneo AK release inactive and rRNA inh HTS inactive.
Screening CO[C@H]1CN(C)C(=O)c2cc(NC(=O)C3CCCC3)ccc2OC[C@@H](C)N(C)C[C@@H]1C returned CFTR F508del cor inactive, GSIS activator inactive, miR122 inh inactive, Cneo AK release inactive and rRNA inh HTS inactive.
For C#CCn1c(S(=O)(=O)Cc2ccc(OC)cc2)nc(-c2ccccc2)c1-c1ccccc1 the results were HIV Env fusion 82.3, GSIS activator inactive, miR122 inh inactive and Cneo AK release inactive.
`C[C@@H]1CN([C@@H](C)CO)C(=O)c2cccc(NC(=O)Nc3ccc(C(F)(F)F)cc3)c2O[C@@H]1CN(C)C(=O)NC1CCCCC1` gave HIV Env fusion inactive, CFTR F508del cor inactive, GSIS activator inactive, miR122 inh inactive, Cneo AK release inactive and rRNA inh HTS inactive.
Screening CN(C)C(=O)OCc1c(-c2ccccc2)ncc2ccccc12 returned HIV Env fusion inactive, CFTR F508del cor inactive, GSIS activator inactive and rRNA inh HTS inactive.
For COc1ccc(CNc2ncnc3cc(OC)c(OC)cc23)cc1 the results were GSIS activator inactive, miR122 inh inactive and Cneo AK release inactive.
For Cc1c(NC(=O)c2cc(-c3cccc(Cl)c3)on2)c(=O)n(-c2ccccc2)n1C the results were HIV Env fusion inactive, CFTR F508del cor inactive, GSIS activator inactive, Cneo AK release inactive and rRNA inh HTS inactive.
Screening O=C(c1ccco1)N1CCN(C2CN(Cc3ccccc3)S(=O)(=O)C2)CC1 (stereo not given) returned HIV Env fusion inactive, CFTR F508del cor inactive, GSIS activator 47, miR122 inh inactive, Cneo AK release inactive and rRNA inh HTS inactive.
CC(C)CC#Cc1ccc([C@H]2[C@@H](CO)N3C(=O)CN(S(C)(=O)=O)C[C@H]23)cc1 was read as GSIS activator inactive and rRNA inh HTS inactive.
Screening C[C@@H]1CN([C@H](C)CO)S(=O)(=O)c2ccc(C#Cc3cccc(F)c3)cc2O[C@@H]1CN(C)C(=O)CN1CCOCC1 returned HIV Env fusion 81!, CFTR F508del cor inactive, GSIS activator inactive, miR122 inh inactive, Cneo AK release inactive and rRNA inh HTS inactive.
Screening C/C=C/c1ccc2c(c1)[C@H]1[C@H](CCN1C(=O)COC)[C@@H](CO)N2 returned GSIS activator inactive and rRNA inh HTS inactive.
Screening O=C(C[C@@H]1CC[C@H]2[C@@H](COC[C@H](O)CN2C(=O)Nc2cc(Cl)cc(Cl)c2)O1)N1CCOCC1 returned HIV Env fusion inactive, CFTR F508del cor inactive, GSIS activator inactive, miR122 inh inactive, Cneo AK release inactive and rRNA inh HTS -28.
CCC(=O)N(C)C[C@@H]1Oc2cc(C#CC3CCCCC3)ccc2S(=O)(=O)N([C@@H](C)CO)C[C@@H]1C was read as HIV Env fusion inactive, CFTR F508del cor inactive, GSIS activator inactive, miR122 inh inactive, Cneo AK release inactive and rRNA inh HTS inactive.
